Key:
Canis familiaris [1] = species on record: Canis familiaris; assay: Relative affinity compared to substance P was measured in the dog carotid artery.; assay type: functional, Canis lupus familiaris
Cavia porcellus [2] = species on record: Cavia porcellus; assay: Apparent affinity was measured on the guinea pig ileum.; assay type: functional
Method in brief: (§1)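 Guinea pig ileum (animals 200-400 g, both sexes) from animals killed by stunning and exsanguination. Concentration-response curves built by consecutive additions of drug to the bath.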

Oryctolagus cuniculus [3] = species on record: Oryctolagus cuniculus; assay: Relative affinity compared to substance P was measured in rabbit mesenteric vein.; assay type: functional
Method in brief: (§2)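 Rabbit mesenteric vein from rabbits killed by stunning and exsanguination. Concentration-response curves built by consecutive drug additions to the bath fluid.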

Oryctolagus cuniculus [4] = species on record: Oryctolagus cuniculus; assay: Intrinsic activity was measured on the rabbit mesenteric vein.; assay type: functional; method in brief: as §2
Rattus norvegicus = assay: Relative potency compared substance P - change in blood pressure in anesthetized rat.; assay type: functional
Method in brief: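 Rats 200-250 g, anesthetized with urethane (1.4 g/kg, sc). Peptides injected into the jugular vein. Blood pressure recorded directly via a cannula in the right carotid artery with a mercury manometer on a kymograph-driven smoked drum.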

Oryctolagus cuniculus [5] = species on record: Oryctolagus cuniculus; assay: Apparent affinity was measured on the rabbit mesenteric vein.; assay type: functional; method in brief: as §2
Cavia porcellus [6] = species on record: Cavia porcellus; assay: Relative affinity compared to substance P was measured in guinea pig ileum.; assay type: functional; method in brief: as §1
Canis familiaris [7] = species on record: Canis familiaris; assay: Apparent affinity was measured on the dog carotid artery.; assay type: functional, Canis lupus familiaris
Cavia porcellus [8] = species on record: Cavia porcellus; assay: Intrinsic activity was measured on the guinea pig ileum.; assay type: functional; method in brief: as §1
Canis familiaris [9] = species on record: Canis familiaris; assay: Intrinsic activity was measured on the dog carotid artery.; assay type: functional, Canis lupus familiaris

Row | Compound | RA (Canis familiaris [1]) | pD2 (Cavia porcellus [2]) | RA (Oryctolagus cuniculus [3]) | Alphax10E (Oryctolagus cuniculus [4]) | RP (Rattus norvegicus) | pD2 (Oryctolagus cuniculus [5]) | RA (Cavia porcellus [6]) | pD2 (Canis familiaris [7]) | Alphax10E (Cavia porcellus [8]) | Alphax10E (Canis familiaris [9])
1 | CSCC[C@H](NC(=O)[C@H](CC(C)C)NC(=O)CNC(=O)[C@H](Cc1ccccc1)NC(=O)[C@H](CC1CCCCC1)NC(=O)[C@H](CCC(N)=O)NC(=O)[C@H](CCC(N)=O)NC(=O)[C@@H]1CCCN1C(=O)[C@H](CCCCN)NC(=O)[C@@H]1CCCN1C(=O)[C@@H](N)CCCN=C(N)N)C(N)=O | 6.4 | 8.08 | 13.2 | 0.8 | 21 | 6.66 | 20 | 8.8 | 1 | 1
2 | CC[C@H](C)[C@H](NC(=O)[C@H](Cc1ccccc1)NC(=O)[C@H](CCC(N)=O)NC(=O)[C@H](CCC(N)=O)NC(=O)[C@@H]1CCCN1C(=O)[C@H](CCCCN)NC(=O)[C@@H]1CCCN1C(=O)[C@@H](N)CCCN=C(N)N)C(=O)NCC(=O)N[C@@H](CC(C)C)C(=O)N[C@@H](CCSC)C(N)=O | – | 8.78 | 100 | 1 | 100 | 7.55 | 100 | – | 1 | –
3 | CSCC[C@H](NC(=O)[C@H](CC(C)C)NC(=O)CNC(=O)[C@H](CC1CCCCC1)NC(=O)[C@H](Cc1ccccc1)NC(=O)[C@H](CCC(N)=O)NC(=O)[C@H](CCC(N)=O)NC(=O)[C@@H]1CCCN1C(=O)[C@H](CCCCN)NC(=O)[C@@H]1CCCN1C(=O)[C@@H](N)CCCN=C(N)N)C(N)=O | – | 8.78 | 100 | 1 | 100 | 7.55 | 100 | – | 1 | –
4 | CSCC[C@H](NC(=O)[C@H](CC(C)C)NC(=O)[C@@H](Cc1ccccc1)NC(=O)[C@@H](CC(C)C)NC(=O)[C@H](Cc1ccccc1)NC(=O)[C@H](CCC(N)=O)NC(=O)[C@H](CCC(N)=O)NC(=O)[C@@H]1CCCN1C(=O)[C@H](CCCCN)NC(=O)[C@@H]1CCCN1C(=O)[C@@H](N)CCCN=C(N)N)C(N)=O | 0.8 | 6.83 | <0.01 | – | 1.3 | – | 1.2 | 7.89 | – | 1
5 | CSCC[C@H](NC(=O)[C@H](CC(C)C)NC(=O)CNC(=O)[C@@H](Cc1c[nH]c2ccccc12)NC(=O)[C@H](Cc1ccccc1)NC(=O)[C@H](CCC(N)=O)NC(=O)[C@H](CCC(N)=O)NC(=O)[C@@H]1CCCN1C(=O)[C@H](CCCCN)NC(=O)[C@@H]1CCCN1C(=O)[C@@H](N)CCCN=C(N)N)C(N)=O | 0.2 | 6.68 | 0.3 | – | 0.8 | 4.92 | 0.8 | 7.12 | 1 | 1
6 | COc1ccc(C[C@H](NC(=O)[C@H](CCC(N)=O)NC(=O)[C@H](CCC(N)=O)NC(=O)[C@@H]2CCCN2C(=O)[C@H](CCCCN)NC(=O)[C@@H]2CCCN2C(=O)[C@@H](N)CCCN=C(N)N)C(=O)N[C@@H](Cc2ccccc2)C(=O)NCC(=O)N[C@@H](CC(C)C)C(=O)N[C@@H](CCSC)C(N)=O)cc1 | – | 8.27 | 20.5 | 0.8 | 31 | 6.87 | 31 | – | 1 | –
7 | CSCC[C@H](NC(=O)[C@H](CC(C)C)NC(=O)CNC(=O)[C@H](Cc1ccccc1)NC(=O)[C@H](CC(C)C)NC(=O)[C@H](CCC(N)=O)NC(=O)[C@H](CCC(N)=O)NC(=O)[C@@H]1CCCN1C(=O)[C@H](CCCCN)NC(=O)[C@@H]1CCCN1C(=O)[C@@H](N)CCCN=C(N)N)C(N)=O | 0.4 | 7.15 | 1.3 | – | 0.8 | 5.66 | 2.3 | 7.64 | 1 | 1
8 | COc1ccc(C[C@H](NC(=O)[C@H](Cc2ccccc2)NC(=O)[C@H](CCC(N)=O)NC(=O)[C@H](CCC(N)=O)NC(=O)[C@@H]2CCCN2C(=O)[C@H](CCCCN)NC(=O)[C@@H]2CCCN2C(=O)[C@@H](N)CCCN=C(N)N)C(=O)NCC(=O)N[C@@H](CC(C)C)C(=O)N[C@@H](CCSC)C(N)=O)cc1 | 95 | 8.78 | 100 | 1 | 100 | 7.55 | 100 | 9.98 | 1 | 1
9 | CSCC[C@H](NC(=O)[C@H](CC(C)C)NC(=O)[C@@H](CC(C)C)NC(=O)[C@H](Cc1ccccc1)NC(=O)[C@H](Cc1ccccc1)NC(=O)[C@H](CCC(N)=O)NC(=O)[C@H](CCC(N)=O)NC(=O)[C@@H]1CCCN1C(=O)[C@H](CCCCN)NC(=O)[C@@H]1CCCN1C(=O)[C@@H](N)CCCN=C(N)N)C(N)=O | 0.3 | 7.21 | 0.4 | – | 0.7 | 5.11 | 2.7 | 7.49 | 1 | 1
10 | CSCC[C@H](NC(=O)[C@H](CC(C)C)NC(=O)CNC(=O)[C@H](Cc1ccccc1)NC(=O)[C@H](Cc1c[nH]c2ccccc12)NC(=O)[C@H](CCC(N)=O)NC(=O)[C@H](CCC(N)=O)NC(=O)[C@@H]1CCCN1C(=O)[C@H](CCCCN)NC(=O)[C@@H]1CCCN1C(=O)[C@@H](N)CCCN=C(N)N)C(N)=O | 37.1 | 8.38 | 10 | – | 51 | 6.55 | 39.7 | 9.56 | 1 | 1
11 | CSCC[C@H](NC(=O)[C@H](Cc1ccccc1)NC(=O)CNC(=O)[C@@H](C)NC(=O)[C@H](Cc1ccccc1)NC(=O)[C@H](CCC(N)=O)NC(=O)[C@H](CCC(N)=O)NC(=O)[C@@H]1CCCN1C(=O)[C@H](CCCCN)NC(=O)[C@@H]1CCCN1C(=O)[C@@H](N)CCCN=C(N)N)C(N)=O | 1.4 | 4.73 | <0.1 | – | 0.09 | – | <0.01 | 8.15 | – | 1
12 | CSCC[C@H](NC(=O)[C@H](CC(C)C)NC(=O)CNC(=O)[C@H](Cc1ccccc1)NC(=O)[C@@H](Cc1c[nH]c2ccccc12)NC(=O)[C@H](CCC(N)=O)NC(=O)[C@H](CCC(N)=O)NC(=O)[C@@H]1CCCN1C(=O)[C@H](CCCCN)NC(=O)[C@@H]1CCCN1C(=O)[C@@H](N)CCCN=C(N)N)C(N)=O | 0.2 | 5.9 | <0.1 | – | 0.2 | – | 0.2 | 7.33 | 1 | 1
13 | CSCC[C@H](NC(=O)[C@H](CC(C)C)NC(=O)CNC(=O)[C@H](CC(C)C)NC(=O)[C@H](Cc1ccccc1)NC(=O)[C@H](CCC(N)=O)NC(=O)[C@H](CCC(N)=O)NC(=O)[C@@H]1CCCN1C(=O)[C@H](CCCCN)NC(=O)[C@@H]1CCCN1C(=O)[C@@H](N)CCCN=C(N)N)C(N)=O | 64 | 8.61 | 23.6 | 0.8 | 70 | 6.92 | 68 | 9.81 | 1 | 1
14 | H-RPKPQQFGGFM-NH2 | 0.2 | 5.31 | <0.1 | – | 0.07 | – | <0.1 | 7.33 | – | 1
15 | H-RPKPQQLLGLM-NH2 | <0.1 | 5.29 | <0.01 | – | 0.2 | – | <0.1 | 6.38 | – | 1

Source: ChEMBL document CHEMBL1121933 (1982)
